Results collected from several papers.
Each line is one published result; the experiments were not run side by side.
Target: Serine/threonine-protein kinase PLK2 (PLK2, Homo sapiens, UniProt Q9NYY3)

Cc1cnc(NC2CCOCC2)nc1-n1cnc(C(=O)NC(CN)c2cc(F)cc(Cl)c2)c1 (stereo not drawn)
remaining activity (enzyme activity; inhibitor; radiometric; 1 µM): 69%

CNC(=O)Nc1ccc2c(c1)[C@@]1(CC2)OC(=O)N(CC(=O)N(Cc2ccc(F)cc2)[C@@H](C)C(F)(F)F)C1=O
remaining binding (cell-free assay; competition with immobilised ligand; 1 µM): 92%

COc1cc(Cl)c(C(=O)N[C@@H](CN[C@H]2CC[C@@H](N)CC2)Cc2ccc(C#N)cc2)cc1-c1ccc(CN[C@H](C)c2ccc(C)cc2)o1
remaining activity (enzyme activity; inhibitor; 1 µM): 96%

CC(C)(C)c1nc2c(s1)c1nc(N)ncc1c1ccc(NS(=O)(=O)c3c(F)cccc3F)c(F)c12
remaining activity (enzyme activity; inhibitor; radiometric; 1 µM): 91%

N[C@@H]1CCN(c2nccc(-c3cnn4ncccc34)n2)C1
remaining binding (binding; 1 µM): 100%

O=C(O)[C@H]1[C@H](Cn2nnc3ccccc3c2=O)CC[C@@H]1C(=O)c1ccc(OCCC2CCOCC2)cc1
remaining binding (cell-free assay; competition with immobilised ligand; 1 µM): 100%

CCN(CC)CCNC(=O)c1c(C)[nH]c(/C=C2\C(=O)Nc3ccc(F)cc32)c1C
inhibition (enzyme activity; inhibitor; 10 µM): 6%

COc1cccc(CNC(=O)c2nc3scc(COCc4ccc(C(=O)O)cc4)c3c(=O)[nH]2)c1
remaining binding (cell-free assay; competition with immobilised ligand; 1 µM): 56.7%

CN1CC(Oc2cnc(C#N)cc2-c2ccn3nc(NC(=O)C4CC4)cc3c2)C1
inhibition (enzyme activity; inhibitor; 1 µM): 1%

C[C@H](c1ccnc(Nc2nc3ccc(-c4cc(N(C)C)ncn4)cc3[nH]2)c1)N1CCN(C(=O)CC(F)(F)F)CC1
remaining binding (cell-free assay; competition with immobilised ligand; 0.1 µM): 100%

COc1cc2ncnc(Nc3ccc(Oc4ccccc4)cc3C)c2cc1OC
inhibition (enzyme activity; inhibitor; 1 µM): 5%

CNC(=O)c1cc(Oc2ccc(NC(=O)Nc3ccc(Cl)c(C(F)(F)F)c3)cc2)ccn1
inhibition (enzyme activity; inhibitor; 0.3 µM): -1%

O=C1Nc2ccc(Cl)cc2C1=Cc1cc(Cl)c(O)c(Cl)c1
remaining signal (cell-free assay; 0.5 µM): 95.4%

O=C(Nc1cnn(-c2csc(C(=O)NC3COC3)c2)c1)Nc1ccccc1Cl
remaining activity (enzyme activity; inhibitor; 5 µM): 86%

Cc1ccc(NC(=O)c2ccc(CN3CCN(C)CC3)cc2)cc1Nc1nc(-c2cccnc2)cs1
remaining signal (cell-free assay; 0.5 µM): 97.9%

CO[C@@H](C)c1c(Nc2ccc([C@H](N(C)C(=O)C3CCS(=O)(=O)CC3)C(F)(F)F)cc2)cnc2cc(Cl)nn12
remaining binding (cell-free assay; competition with immobilised ligand; 1 µM): 100%

N#CCCc1ccc2c(c1)-c1[nH]c3ccc([N+](=O)[O-])cc3c1CC(=O)N2
remaining signal (cell-free assay; 0.5 µM): 99%

Cc1sc(C(=O)NC2COC2)cc1-n1cc(NC(=O)Nc2c(F)cccc2Cl)cn1
remaining activity (enzyme activity; inhibitor; 10 µM): 95.2%

COc1cc(-c2cc(-c3ccc(N4CCNCC4)cc3)cnc2C)cc(OC)c1OC
inhibition (enzyme activity; inhibitor; 0.1 µM): 7%

CCCCN(CCCC)C(=O)CN1C[C@@H](c2cc(OC)c3c(c2)OCO3)[C@H](C(=O)O)[C@H]1CC(C)(C)CCC
remaining binding (cell-free assay; competition with immobilised ligand; 1 µM): 98.4%

Nc1ncnc2occ(-c3ccc(NC(=O)Nc4cc(C(F)(F)F)ccc4F)cc3)c12
remaining signal (cell-free assay; inhibitor; 20 µM): 0.1%

COc1cc(Nc2c(C#N)cnc3cc(OCCCN4CCN(C)CC4)c(OC)cc23)c(Cl)cc1Cl
remaining signal (cell-free assay; 0.5 µM): 100%

CO[C@H]1CC[C@H](CNc2ccc(S(=O)(=O)NC(=O)c3ccc(N4CCN(CC5=C(c6ccc(Cl)cc6)CC(C)(C)CC5)CC4)cc3Oc3cnc4[nH]ccc4c3)cc2[N+](=O)[O-])CC1
remaining binding (cell-free assay; competition with immobilised ligand; 1 µM): 100%

Cc1ccc(Nc2nccc(N(C)c3ccc4c(C)n(C)nc4c3)n2)cc1S(N)(=O)=O
inhibition (enzyme activity; inhibitor; 0.3 µM): -15%
